Columns and labels:
Calf thymus DNA = assay: Apparent DNA affinity constant; assay type: nucleic-acid assay; conditions: Bos taurus
In short: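 Apparent DNA affinity constant was measured by competition with ethidium bromide. Buffer was 20 mM Na2HPO4/NaH2PO4, 0.1 M NaCl, 1 mM EDTA, pH 7.4, with calf thymus DNA at 10 μg/mL. Values are given in 10^6 M⁻¹.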

L1210 = assay: Ability to reduce the cell count to 50% in L1210 culture cells; assay type: functional; conditions: Mus musculus, read-out: ID50 (the source's name)
In short: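 L1210 cells in exponential growth in RPMI 1640 with 2 mM glutamine, penicillin/streptomycin and 10% FCS, 37 °C, 5% CO2. Drugs dissolved in distilled water were added to cells at 0.8 × 10^5 cells/mL for 48 h, then cells were counted. ID50 is the concentration halving cell proliferation versus controls, from regression of dose-response data; mean of two independent experiments.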

Mus musculus [1] = assay: Antitumor activity against P388 leukemia in mice at a dose of 2.5 mg/kg administered intraperitoneally for 5 days; assay type: functional; conditions: route intraperitoneal
In short: (§1)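 CDF1 hybrid male or female mice, 10 per group, were inoculated ip with 10^6 viable P388 cells on day 0. Drugs in distilled water were given ip (0.1 mL/10 g body weight) daily D1-5. Vehicle, 5-fluorouracil and BD 84 were given the same way. T/C = median survival day of treated / controls × 100; T/C > 128% was significant; cures counted at D60.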

Mus musculus [2] = assay: Antitumor activity against P388 leukemia in mice at a dose of 10 mg/kg administered intraperitoneally for 5 days; It is nontoxic at this dose; assay type: functional; conditions: route intraperitoneal; in short: as §1
Mus musculus [3] = assay: Antitumor activity against P388 leukemia in mice at a dose of 5 mg/kg administered intraperitoneally for 5 days; assay type: functional; conditions: route intraperitoneal
In short: (§2)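 CDF1 hybrid male or female mice, 10 per group, were inoculated ip on day 0 with 10^6 viable P388 leukemia cells. Drug in distilled water was given ip (0.1 mL/10 g body weight) daily on days 1-5, with vehicle, 5-fluorouracil and BD 84 controls given the same way. T/C = median survival of treated/controls × 100; T/C > 128% counted as significant.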

Mus musculus [4] = assay: Antitumor activity against P388 leukemia in mice at a dose of 50 mg/kg administered intraperitoneally for 5 days; assay type: functional, organism-based; design: dose 50 mg/kg; in short: as §2
Mus musculus [5] = assay: Antitumor activity against P388 leukemia in mice at a dose of 10 mg/kg administered intraperitoneally for 5 days; assay type: functional; conditions: route intraperitoneal; in short: as §1
Mus musculus [6] = assay: Antitumor activity against P388 leukemia in mice at a dose of 40 mg/kg administered intraperitoneally for 5 days; assay type: functional; in short: as §2
Mus musculus [7] = assay: Antitumor activity against P388 leukemia in mice at a dose of 20 mg/kg administered intraperitoneally for 5 days; assay type: functional; conditions: route intraperitoneal; in short: as §1

Row | SMILES | K aff (Calf thymus DNA) [M⁻¹] | IC50 (L1210) [nM] | T/C (Mus musculus [1]) [%] | T/C (Mus musculus [2]) [%] | T/C (Mus musculus [3]) [%] | T/C (Mus musculus [4]) | T/C (Mus musculus [5]) [%] | T/C (Mus musculus [6]) | T/C (Mus musculus [7]) [%]
1 | CCN(CC)CCCCNc1ncc(C)c2c1c1cc(O)ccc1n2C | 350000 | 310 | – | – | – | – | – | – | –
2 | CN(C)CCCNc1[nH]ccc2nc3ccc(O)cc3c1-2 | 70000 | 11200 | 111 | 115 | 102 | – | – | – | –
3 | Cc1c[nH]c(NCCCN(C)C)c2c3ccccc3nc1-2 | 130000 | 160 | – | – | – | Toxic | 129 | – | –
4 | COc1ccc2c(c1)c1c(NCCCN(C)C)ncc(C)c1n2C | 360000 | 130 | – | – | 134 | – | 160 | Toxic | 150
5 | COc1ccc2c(c1)c1c(NCCCN3CCCC3)ncc(C)c1n2C | 300000 | 500 | – | – | – | – | – | – | –

Source: ChEMBL document CHEMBL1124035, “1-Amino-substituted 4-methyl-5H-pyrido[4,3-b]indoles (gamma-carbolines) as tricyclic analogues of ellipticines: a new class of antineoplastic agents” (1988)
